Yeast life ext = extends the lifespan of yeast | S. cerevisiae growth with nicotinamide, OD615; deaD strain in restrictive glucose medium | actives 0.68% (n = 130,000) | AID 775 | inhibition of the nicotinamide effect, % at 10 µM;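 active = inhibition above a set limit, placed 3 SD over the median of all compounds, cut at about 26% in these data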
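System: DeaD-strain S. cerevisiae / Buffer or medium: CSMM-D, restrictive glucose (dextrose) synthetic minimal medium / Probe or stimulus: nicotinamide, 1.5 mM, co-present with compound / Compound: one concentration, 10 µM, DMSO 0.25% / Incubation: 48 h compound exposure at 30 °C, humidified / Technique: optical density (absorbance) at 615 nm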
RAM inhibit = yeast RAM network inhibition; inhibition, % at 50 µM; AID 868; S. cerevisiae dse1pr::URA3 reporter, 5-FOA growth OD615, 2 d; analog-sensitive cbk1-as2 kinase mutant strain; actives 1.8% (n = 190,000);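 active = inhibition above a set limit, 3 SD over mean compound inhibition, cut at about 8.4% in these data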;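 note: inhibition rescues growth on 5-FOA so higher OD means more RAM inhibition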
Measles CPE = protection of cells from measles virus; Measles virus-infected cells, CPE protection, absorbance; protection (pct of control), % at 4 µM; actives 1.5% (n = 140,000); AID 841; in the data active = protection mostly above about 24%, no sharp cut-off; inactive = mostly below about 26%
Yeast growth inh = reduces growth of yeast BB579 in restrictive medium; S. cerevisiae BB579 growth, OD615, 48 h; inhibition, % at 10 µM; actives 0.51% (n = 140,000); AID 804;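 active = inhibition above a set limit, 3 SD over the mean compound inhibition, cut at about 44% in these data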
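Test system: Saccharomyces cerevisiae DeaD strain BB579, replicative lifespan model yeast | Buffer or medium: Restrictive CSMM-D medium | Doses: One dose, 10 µM compound with 0.25% DMSO | Incubation: 48 h exposure, 30 °C | Detection: Culture absorbance at 615 nm | Control set: Amphotericin B at 10 µg/mL as positive control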
RAM 5-FOA = RAM network inhibition, efflux-deficient strain. shares compounds with RAM inhibit. S. cerevisiae efflux-deficient reporter strain, 5-FOA growth OD615, 2 days. max inhibition, %. 1,200 tested, under 10 active. AID 1305; call rule not given here
A number is an active result; n = inactive; x = no result shown. The list is not random: actives were taken first. Their share in the collection is about 3.8%.

SMILES	Yeast life ext	RAM inhibit	Measles CPE	Yeast growth inh	RAM 5-FOA
COc1cccc(NC(=S)N(CCCN2CCOCC2)C(C)c2cc3ccccc3o2)c1 (stereo not drawn)	x	n	x	x	x
CC(=O)Nc1ccc2nc(NC(=O)COc3ccccc3C)sc2c1	x	n	x	x	x
O=C(Nc1ccc(Cl)c([N+](=O)[O-])c1)C(Sc1ccccc1)c1ccccc1 (stereo not drawn)	n	15.4	n	n	n
O=C1NC2(CCCCC2)NN1c1ccccc1	n	n	n	n	x
Cc1ccc(O)c(C(=O)/C=C/c2ccc3c(c2)OCCCO3)c1	n	12	n	n	n
CCC(Sc1nc2ccccc2s1)C(=O)Nc1cc(C)on1 (stereo not drawn)	x	n	n	n	x
N#Cc1cnn2ccc(-c3cc(N4CCOCC4)ccc3[N+](=O)[O-])nc12	x	n	x	x	x
Cc1ccc(-c2ccnc3nc(-n4cccc4)nn23)o1	x	n	x	x	x
CCCCC(=O)Nc1cccc(NC(=S)NC(=O)COc2ccccc2Cl)c1	n	11.5	n	n	n
Cc1cc(C)nc(N2N=C(CSc3ccc(Cl)cc3)CC2=O)n1	x	13	x	x	n
COc1ccc(NC(=O)c2sccc2SCc2cccc(C(F)(F)F)c2)cc1	n	16	n	n	n
CCOC(=O)c1cnc(-c2ccccc2)nc1Oc1ccc(Cl)cc1	n	14	n	n	n
CO/N=C/C(=N\Nc1ccc(OC)cc1)C(=O)c1ccc(OC)cc1	n	12	n	n	n
O=C(Nc1ccccc1)C1=C[C@H](C2CCCCC2)C[C@H](OCc2ccc(CO)cc2)O1	x	14	x	x	n
O=Cc1sc(N2CCOCC2)nc1-c1ccccc1	x	n	x	x	x
O=C(CSc1nc(-c2ccccc2)cs1)Nc1ccccc1[N+](=O)[O-]	n	13.0	n	n	n
Cc1cccc(OCC(=O)O/N=C(\N)Cc2ccc([N+](=O)[O-])cc2)c1	x	18	x	x	n
CCN(CC)S(=O)(=O)c1cc(NC(=O)COC(=O)c2sc3ccccc3c2Cl)ccc1C	n	n	n	n	x
CCCOc1ccc(N2C(=O)CC(N(CCc3ccc(OC)cc3)C(=O)c3cccc(F)c3)C2=O)cc1 (stereo not drawn)	n	n	n	n	x
Nc1nc(-c2ccccc2)c(N=Nc2cccnc2)s1	x	13	x	x	n
O=C(CCCc1ccccc1)NCCCN1CCOCC1	n	n	n	n	x
CCCC[C@@H]1C[C@H]1[C@@H](NC(=O)c1ccccc1)c1ccccc1C(F)(F)F	n	22	n	n	n
Cc1ccc(Cc2nnc3n(-c4cccc(C)c4)nc(C(=O)c4ccccc4)n3c2=O)cc1	x	15	n	n	n
CCCCn1c(-c2cccs2)nc2nc3ccccc3nc21	n	12	n	n	n
O=C(OCc1ccccc1)c1cccc(-c2nnc(-c3ccccc3)o2)c1	n	12.1	n	n	n
SMILES	Yeast life ext	RAM inhibit	Measles CPE	Yeast growth inh	RAM 5-FOA
Cc1cc(NC(=O)CCN2C(=O)C3C4CCC(C4)C3C2=O)c(C)cc1Br (stereo not drawn)	n	n	n	n	x
Cc1ccc(NC(=S)NCC(C)CSc2ccc(Cl)cc2)cc1 (stereo not drawn)	x	n	x	x	x
COc1ccc(N=C2S/C(=C\c3cccs3)C(=O)N2CC(C)C)cc1	n	n	n	n	x
O=C(CNC(=O)c1cccc(F)c1)N/N=C/c1cc(Br)ccc1OCc1ccccc1	n	n	n	n	x
CC1CCN(CCC(=O)N/N=C/c2ccc([N+](=O)[O-])cc2)CC1	x	n	x	x	x
OCCNc1nc(SCc2ccccc2)nc2sc3c(c12)CCC3	n	11	n	n	n
Cc1ccc(-c2noc(CCC(=O)N3CCN(c4cccc(C(F)(F)F)c4)CC3)n2)cc1	n	12	n	n	n
Cc1nc(C)c(NC(=O)N2CCc3ccccc32)cc1NC(=O)N1CCc2ccccc21	n	12	n	n	n
CCCCC(NC(C)=O)c1nc2ccccc2n1CCC (stereo not drawn)	n	n	n	n	x
CNC(=S)N/N=C1\C(=O)c2cccc3cccc1c23	n	n	n	n	x
CCN(CC)S(=O)(=O)c1ccc(/C=C/C(=O)OCC(=O)Nc2ccc(C(N)=O)cc2)cc1	x	n	x	x	x
CC1CCN(c2nnc(N3CCC(C)CC3)c3ccccc23)CC1	x	n	x	x	x
CCN(c1ccc(NC(=O)COC(=O)CCc2cc(OC)c(OC)c(OC)c2)cc1)C(C)C	x	n	x	x	x
Cc1ccc2[nH]c(=O)cc(C(=O)OCC(=O)c3ccccc3)c2c1	n	15	n	n	n
O=C(O)c1ccc(Cl)c(S(=O)(=O)Nc2cccc(C(=O)Nc3cccc(C(F)(F)F)c3)c2)c1	x	12	x	x	n
CCS(=O)(=O)Nc1ccc(-c2cc(-c3ccccc3)c3cc(C)ccc3n2)cc1	n	n	n	n	x
O=C(NCc1ccc2c(c1)OCO2)c1cc(-c2ccccn2)nc2ccccc12	x	13.7	x	x	n
Cc1[nH]n(-c2ccccc2)c(=O)c1N=Nc1ccccc1	x	13	x	x	n
CCOC(=O)c1ccc(N=c2sc(C(=O)OC)cc(=O)n2CCCN2CCOCC2)cc1	n	n	n	n	x
CCCn1c2c(c(O)c(C(=O)Nc3nc4ccccc4s3)c1=O)CCCC2	x	n	x	x	x
CNC(=S)N(CCc1ccc(OC)c(OC)c1)Cc1cc2c(C)cc(C)cc2[nH]c1=O	n	15.9	n	n	n
O=C(NC(=S)Nc1ccc(Oc2ccc(Cl)cc2)cc1)c1ccccc1	n	17	n	n	n
O=C(CN(C(=O)CCC(=O)Nc1ccccn1)c1ccc2c(c1)OCCO2)NCCc1ccccc1	x	15	n	n	n
O=C(Oc1ccc([N+](=O)[O-])cc1)c1cncc(Br)c1	n	n	n	n	x
NS(=O)(=O)c1ccc(CCNC(=O)/C=C/c2ccc([N+](=O)[O-])cc2)cc1	x	n	x	x	x
SMILES	Yeast life ext	RAM inhibit	Measles CPE	Yeast growth inh	RAM 5-FOA
COc1nc2ccc(C)cc2cc1-c1noc(-c2ccccc2)n1	n	12	n	n	n
COCCCNC(=O)c1c(N)n(-c2ccc(S(N)(=O)=O)cc2)c2nc3ccccc3nc12	n	n	n	n	x
O=C(O/N=C1\C(=O)N(c2ccccc2)c2ccccc21)C1CC1	x	n	x	x	x
CCOC(=O)C1(CC)NC(c2ccc(OC)cc2OC)C2C(=O)N(C)C(=O)C21 (stereo not drawn)	x	n	x	x	x
Fc1ccc(C2CC(c3cccs3)=NN2c2ccccc2)cc1 (stereo not drawn)	x	12.0	x	x	n
O=C(CSc1nnc(-c2ccc(Cl)s2)o1)N1CCCc2ccccc21	n	14	n	n	n
O=C(NCCO)C(O)C(O)C(=O)NCCO (stereo not drawn)	x	n	x	x	x
O=C1C(Oc2ccccc2)C(c2cccs2)N1Cc1ccc2c(c1)OCO2 (stereo not drawn)	n	n	n	n	x
COC(=O)Cc1ccc(N(Cc2ccccc2F)S(=O)(=O)c2ccc(C)cc2)cc1	n	20.0	n	n	n
CN(CCc1ccccn1)C(=O)CCC1CCCN(C(=O)NC2CCCCC2)C1 (stereo not drawn)	x	n	x	x	x
O=C(c1cnc(-c2ccc(Cl)cc2)s1)c1ccc(Cl)cc1Cl	n	14.8	n	n	n

Screens (PubChem BioAssay)
